Here are results for one molecule from article PMC10238246 (Medicinal Chemistry Research, 2023).

For one series, the system named is mouse rotarod assay. The series can be described thus: mouse rotarod assay. It is filed as in vivo. To be noted: dose of 200 mg/kg. In general terms: In the rotarod test animals must keep their balance on a rotating rod.
The test system of another series is mouse formalin model. The experiment in a line: mouse formalin model of acute and persistent pain. Format: in vivo. Particulars: 200 mg/kg i.p., positive control. The gist of the method:
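Mouse formalin model: test compounds given s.c. (10, 30, 60 mg/kg) or i.p. (30 mg/kg) to maximise exposure. The positive control was a reference analgesic at 200 mg/kg i.p. Formalin-induced flinches were counted over 65 min. Plasma and brain levels were sampled at study end (~90 min post-dose), and free plasma level was estimated from plasma protein binding.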

Consider `NCC1(CC(=O)O)CCCCC1` [Gabapentin], for which the behavioral side effects entry with mouse rotarod assay is given as “behavioral side effects (i.e., sedation)”. Besides, in the series with mouse formalin model, the “efficacy in the formalin model (number of flinches)” value is “Efficacy was seen”.
